Tests used:
Glucagon receptor = Glucagon receptor (Homo sapiens, UniProt P47871); assay: Agonist activity at human glucagon receptor expressed in HEK293 cells assessed as induction of cAMP accumulation incubated for 30 mins by HTRF assay; type: functional, cell-based
[1] = molecular target: Glucagon-like peptide 1 receptor (Homo sapiens, UniProt P43220); assay: Agonist activity at human GLP-1 receptor expressed in HEK293 cells assessed as induction of cAMP accumulation incubated for 30 mins by HTRF assay; type: functional, cell-based
Chain of Glucagon-like peptide 1 receptor (P43220 whole entry): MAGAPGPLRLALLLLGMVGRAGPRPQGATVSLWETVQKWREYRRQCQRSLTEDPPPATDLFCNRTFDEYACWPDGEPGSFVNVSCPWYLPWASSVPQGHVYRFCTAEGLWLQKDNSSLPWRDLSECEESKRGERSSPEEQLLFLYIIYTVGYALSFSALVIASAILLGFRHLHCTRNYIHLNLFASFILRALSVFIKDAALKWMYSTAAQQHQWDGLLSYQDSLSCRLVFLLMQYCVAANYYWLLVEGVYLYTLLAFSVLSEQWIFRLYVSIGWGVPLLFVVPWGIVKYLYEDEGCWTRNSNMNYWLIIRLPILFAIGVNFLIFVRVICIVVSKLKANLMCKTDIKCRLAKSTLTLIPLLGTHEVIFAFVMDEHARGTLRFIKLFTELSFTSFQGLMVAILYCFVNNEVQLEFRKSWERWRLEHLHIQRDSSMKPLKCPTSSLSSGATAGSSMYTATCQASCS
Outline: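 HEK-293 cells stably expressing human receptor, grown in DMEM/10% FBS, frozen, thawed and washed in HBSS/20 mM HEPES/0.1% HSA; resuspended with 2 mM IBMX. 5000 cells/well incubated with peptide 30 min at room temperature; cAMP by HTRF kit, 1 h with reagents in lysis buffer, 665/620 nm fluorescence ratio.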

Carboxypeptidase B2 = molecular target: T1, Carboxypeptidase B2 (Homo sapiens, UniProt Q96IY4); assay: Inhibition of TAFIalpha in human plasma incubated for 15 mins by chromogenic assay; type: cell-free
T1 sequence (Q96IY4 whole entry): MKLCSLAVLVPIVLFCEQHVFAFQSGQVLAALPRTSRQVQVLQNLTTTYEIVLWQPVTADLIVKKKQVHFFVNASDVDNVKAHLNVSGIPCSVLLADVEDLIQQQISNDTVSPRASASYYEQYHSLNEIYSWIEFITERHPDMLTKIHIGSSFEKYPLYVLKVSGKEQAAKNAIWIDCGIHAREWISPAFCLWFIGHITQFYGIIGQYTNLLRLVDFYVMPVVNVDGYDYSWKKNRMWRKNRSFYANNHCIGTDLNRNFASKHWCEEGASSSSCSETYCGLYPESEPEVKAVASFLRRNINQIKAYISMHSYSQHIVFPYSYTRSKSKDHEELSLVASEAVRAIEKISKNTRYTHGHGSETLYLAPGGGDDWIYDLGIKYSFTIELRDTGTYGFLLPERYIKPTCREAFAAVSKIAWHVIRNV
Outline: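 Plasma TAFI activity kit: TAFIa (2.5 μg/mL) preincubated with compound (from 2.5 mM DMSO stock) in 20 mM HEPES, 150 mM NaCl, pH 7.4, 15 min at room temperature; reaction started with developer (1:2 prediluted) and followed at 420 nm for 15 min. IC50 from serial dilutions in duplicate; mean (SEM) of n = 2 within one experiment.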

Chain of Glucagon receptor (P47871 whole entry): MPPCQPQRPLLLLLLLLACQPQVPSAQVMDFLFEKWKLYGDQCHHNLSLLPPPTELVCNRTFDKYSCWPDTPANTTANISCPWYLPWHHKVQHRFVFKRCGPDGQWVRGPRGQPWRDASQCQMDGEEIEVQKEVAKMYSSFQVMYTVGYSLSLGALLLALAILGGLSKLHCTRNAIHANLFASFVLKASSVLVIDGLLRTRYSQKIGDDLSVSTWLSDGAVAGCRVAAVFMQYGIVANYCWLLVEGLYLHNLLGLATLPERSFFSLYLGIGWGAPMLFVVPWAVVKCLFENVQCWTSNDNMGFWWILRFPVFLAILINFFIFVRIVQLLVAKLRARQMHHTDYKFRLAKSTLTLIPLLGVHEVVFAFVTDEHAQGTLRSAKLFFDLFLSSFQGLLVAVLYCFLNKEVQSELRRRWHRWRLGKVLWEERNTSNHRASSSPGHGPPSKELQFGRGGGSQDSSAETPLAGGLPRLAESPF

| Structure (SMILES) | IC50 (Carboxypeptidase B2) | EC50 (Glucagon receptor) | EC50 [1] |
| --- | --- | --- | --- |
| CC[C@H](C)[C@H](NC(=O)[C@H](Cc1ccccc1)NC(=O)[C@H](CC(=O)O)NC(=O)[C@H](CCC(N)=O)NC(=O)[C@H](C)NC(=O)[C@H](CCCNC(=N)N)NC(=O)[C@H](CCCNC(=N)N)NC(=O)[C@H](CO)NC(=O)[C@H](CC(=O)O)NC(=O)[C@H](CCSC)NC(=O)[C@H](CCC(N)=O)NC(=O)[C@H](CCCCN)NC(=O)[C@H](CO)NC(=O)[C@H](CC(C)C)NC(=O)[C@H](CC(=O)O)NC(=O)[C@H](CO)NC(=O)[C@@H](NC(=O)[C@H](Cc1ccccc1)NC(=O)[C@@H](NC(=O)CNC(=O)[C@H](CCC(N)=O)NC(=O)[C@H](CO)NC(=O)[C@@H](N)Cc1cnc[nH]1)[C@@H](C)O)[C@@H](C)O)C(=O)N[C@@H](CCC(=O)O)C(=O)N[C@@H](Cc1c[nH]c2ccccc12)C(=O)N[C@@H](CC(C)C)C(=O)N[C@@H](CCCCN)C(=O)N[C@@H](CC(N)=O)C(=O)NCC(=O)NCC(=O)N1CCC[C@H]1C(=O)N[C@@H](CO)C(=O)N[C@@H](CO)C(=O)NCC(=O)N[C@@H](C)C(=O)N1CCC[C@H]1C(=O)N1CCC[C@H]1C(=O)N1CCC[C@H]1C(=O)N[C@@H](CO)C(N)=O | – | 0.0286 nM | 0.0183 nM |
| CC[C@H](C)[C@H](NC(=O)[C@H](Cc1ccccc1)NC(=O)[C@H](CC(=O)O)NC(=O)[C@H](CCC(N)=O)NC(=O)[C@H](C)NC(=O)[C@H](CCCNC(=N)N)NC(=O)[C@H](CCCNC(=N)N)NC(=O)[C@H](CO)NC(=O)[C@H](CC(=O)O)NC(=O)[C@]1(C)CCC/C=C\CCC[C@](C)(NC(=O)[C@H](CC(=O)O)NC(=O)[C@H](CO)NC(=O)[C@@H](NC(=O)[C@H](Cc2ccccc2)NC(=O)[C@@H](NC(=O)CNC(=O)[C@H](CCC(N)=O)NC(=O)[C@H](CO)NC(=O)[C@@H](N)Cc2cnc[nH]2)[C@@H](C)O)[C@@H](C)O)C(=O)N[C@@H](CO)C(=O)N[C@@H](CCCCN)C(=O)N[C@@H](CCC(N)=O)C(=O)N1)C(=O)N[C@@H](CCC(=O)O)C(=O)N[C@@H](Cc1c[nH]c2ccccc12)C(=O)N[C@@H](CC(C)C)C(=O)N[C@@H](CCCCN)C(=O)N[C@@H](CC(N)=O)C(=O)NCC(=O)NCC(=O)N1CCC[C@H]1C(=O)N[C@@H](CO)C(=O)N[C@@H](CO)C(=O)NCC(=O)N[C@@H](C)C(=O)N1CCC[C@H]1C(=O)N1CCC[C@H]1C(=O)N1CCC[C@H]1C(=O)N[C@@H](CO)C(N)=O | – | 0.0023 nM | 0.0074 nM |
| CC(C)[C@@H]1NC(=O)[C@H](NC(=O)N[C@@H](CCCCN)C(=O)O)CCCCNC(=O)c2csc1n2 | 10 nM | – | – |

Now from value to molecule, other results behind:

| IC50 (Carboxypeptidase B2) | Structure (SMILES) | EC50 (Glucagon receptor) | EC50 [1] |
| --- | --- | --- | --- |
| 52 nM | CC(C)[C@@H]1NC(=O)[C@H](NC(=O)N[C@@H](CCCCN)C(=O)O)Cc2ccc(cc2)NC(=O)c2coc1n2 | – | – |
| 42 nM | CC(C)[C@@H]1NC(=O)[C@H](NC(=O)N[C@@H](CCCCN)C(=O)O)CCCCNC(=O)c2coc1n2 | – | – |

— ChEMBL document CHEMBL4665843, “Automated Design of Macrocycles for Therapeutic Applications: From Small Molecules to Peptides and Proteins” (J Med Chem, 2020)
